# Assay results: ChEMBL document CHEMBL1141577, “Thiophene containing triarylmethanes as antitubercular agents” (2008)
# Tested on: Mycobacterium tuberculosis
# Assay: Antitubercular activity against Mycobacterium tuberculosis H37Rv by agar dilution method
# Format: functional
# Summary of the method: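 Twofold serial dilutions of compound incorporated into Middlebrook 7H11 agar with OADC supplement, in duplicate wells, at final 12.5, 6.25, 3.125 and 1.56 µg/mL. A known CFU of H37Rv culture was spread on the agar surface, and plates were incubated at 37 °C in 5% CO2. MIC was taken as the lowest concentration giving complete inhibition of colonies.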
row,Compound,MIC [µg/mL]
1,COc1ccc(C(c2ccc(OCCN3CCOCC3)cc2)c2cccs2)cc1 (configuration not stated),> 12.5
2,COc1ccc(C(c2ccc(OCCN(C)C)cc2)c2cccs2)cc1 (configuration not stated),12.5
3,COc1ccc(C(c2ccc(O)cc2)c2cccs2)cc1 (configuration not stated),3.12
4,COc1cccc(C(c2ccc(O)cc2)c2cccs2)c1 (configuration not stated),> 12.5
5,CCN(CC)CCOc1ccc(C(c2ccc(OC)cc2)c2cccs2)cc1 (configuration not stated),6.25
6,COc1cccc(C(c2ccc(OCCN(C)C)cc2)c2cccs2)c1 (configuration not stated),12.5
7,CCN(CC)CCOc1ccc(C(c2ccc(SC)cc2)c2cccs2)cc1 (configuration not stated),3.12
8,COc1ccc(C(c2ccc(OCC(O)CN3CCN(C)CC3)cc2)c2cccs2)cc1 (configuration not stated),> 12.5
9,CSc1ccc(C(c2ccc(O)cc2)c2cccs2)cc1 (configuration not stated),> 12.5
10,NNC(=O)c1ccncc1 [ISONIAZID],0.05
11,CN(C)CCOc1ccc(C(c2ccc(Cl)cc2)c2cccs2)cc1 (configuration not stated),6.25
12,COc1ccc(C(c2cccs2)c2ccccc2OCCN(C)C)cc1 (configuration not stated),> 12.5
13,CO[C@H]1/C=C/O[C@@]2(C)Oc3c(C)c(O)c4c(O)c(c(/C=N/N5CCN(C)CC5)c(O)c4c3C2=O)NC(=O)/C(C)=C\C=C\[C@H](C)[C@H](O)[C@@H](C)[C@@H](O)[C@@H](C)[C@H](OC(C)=O)[C@@H]1C [RIFAMPIN],0.1
14,CSc1ccc(C(c2ccc(OCCN3CCOCC3)cc2)c2cccs2)cc1 (configuration not stated),> 12.5
15,CSc1ccc(C(c2ccc(OCCN3CCCCCC3)cc2)c2cccs2)cc1 (configuration not stated),3.12
16,COc1ccc(C(c2ccc(OCC(O)CN3CCCCC3)cc2)c2cccs2)cc1 (configuration not stated),12.5
17,CCN(CC)CCOc1ccc(C(c2ccc(Cl)cc2)c2cccs2)cc1 (configuration not stated),3.12
18,COc1ccc(C(c2ccc(OCC(O)CN3CCN(Cc4ccccc4)CC3)cc2)c2cccs2)cc1 (configuration not stated),> 12.5
19,COc1ccc(C(c2ccc(OCC(O)CN3CCCC3)cc2)c2cccs2)cc1 (configuration not stated),> 12.5

row,Compound,MIC [µg/mL]
1,COc1ccc(C(c2cccs2)c2ccccc2OCCN2CCCCCC2)cc1 (configuration not stated),> 12.5
2,COc1ccc(C(c2ccc(OCC(O)CN3CCN(c4ccccn4)CC3)cc2)c2cccs2)cc1 (configuration not stated),> 12.5
3,CCN(CC)CCOc1ccccc1C(c1ccc(OC)cc1)c1cccs1 (configuration not stated),> 12.5
4,COc1ccc(C(c2cccs2)c2ccccc2OCCN2CCCC2)cc1 (configuration not stated),> 12.5
5,COc1ccc(C(c2ccc(OCC(O)CNCCc3ccc(OC)c(OC)c3)cc2)c2cccs2)cc1 (configuration not stated),> 12.5
6,COc1ccc(C(c2cccs2)c2ccccc2OCCN2CCCCC2)cc1 (configuration not stated),> 12.5
7,COc1ccc(C(c2ccc(OCC(O)CNCCCn3ccnc3)cc2)c2cccs2)cc1 (configuration not stated),> 12.5
8,Oc1ccc(C(c2ccc(Cl)cc2)c2cccs2)cc1 (configuration not stated),> 12.5
9,COc1cccc(C(c2ccc(OCCN3CCCCCC3)cc2)c2cccs2)c1 (configuration not stated),3.12
10,CCN(CC)CCOc1ccc(C(c2cccc(OC)c2)c2cccs2)cc1 (configuration not stated),3.12
11,COc1ccc(C(c2ccc(OCCN3CCCCCC3)cc2)c2cccs2)cc1 (configuration not stated),12.5
12,COc1ccc(C(c2ccc(OCC(O)CNC3CCCCC3)cc2)c2cccs2)cc1 (configuration not stated),12.5
13,COc1ccc(C(c2ccc(OCC(O)CN3CCSCC3)cc2)c2cccs2)cc1 (configuration not stated),> 12.5
14,Clc1ccc(C(c2ccc(OCCN3CCOCC3)cc2)c2cccs2)cc1 (configuration not stated),12.5
15,CCN(CC)CCCNCC(O)COc1ccc(C(c2ccc(OC)cc2)c2cccs2)cc1 (configuration not stated),> 12.5
16,COc1cccc(C(c2ccc(OCCN3CCOCC3)cc2)c2cccs2)c1 (configuration not stated),12.5
17,CSc1ccc(C(c2ccc(OCCN(C)C)cc2)c2cccs2)cc1 (configuration not stated),> 12.5
18,COc1ccc(C(c2ccc(OCC(O)CNCCCN3CCOCC3)cc2)c2cccs2)cc1 (configuration not stated),> 12.5
